This is a sample that favours compounds with a hit; in the whole collection about 6.4% have one here.
Ecoli tolC – growth inhibitors of E. coli BW25113 tolC mutant. OD615. growth inhibition, % at 10 µM (by protocol). hit rate 2.2% among 65,000;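 active = growth inhibition at or above a cutoff equal to the mean over every tested compound plus 3 SD, cut at about 60% in these data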;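 note: growth measured after 20 h incubation at 37 °C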
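signal = optical density read at 615 nm | test system = E. coli ΔtolC::kan strain BW25113 | timing = 20 h compound exposure of bacteria at 37 °C | buffer or medium = LB medium plus 50 µg/mL kanamycin | compound dosing = 10 µM final, single dose | evaluation = % inhibition of E. coli growth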
HUVEC prolif 384 – human endothelial cell proliferation inhibition; hit rate 1.1% among 86,000; HUVEC proliferation, CellTiter-Glo luminescence, 72 h; active compounds read low; viability, % at 10 µM (by protocol);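 active = viability at or below 30%; inactive = viability above 30%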;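 note: 100% = median luminescence of DMSO-only cell control wells on each plate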
E coli WT exp – E. coli BW25113 growth inhibition, expanded screen | OD600 absorbance | growth inhibition, % at 100 µM | hit rate 0.15% among 98,000;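 active = growth inhibition above about 50% at one test dose, limit read from the data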;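 note: growth measured after 20 h incubation at 37 °C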
Jurkat viability – cytotoxic compounds reducing Jurkat cell viability; hit rate 1.2% among 56,000; inhibition, % at 4 µM; Jurkat E6.1 viability, ATP luminescence, 48 h;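 active = inhibition above the mean inhibition of all tested compounds plus 3 SD, cut at about 28% in these data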
Fibroblast inh – blocks proliferation of human lung fibroblasts | LL 47 human lung fibroblast viability, ATP luminescence; active compounds read low | viability, % at 10 µM | hit rate 1.1% among 85,000;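 active = viability at or below 50% in the single dose screen; inactive = viability above 50%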;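 note: compound exposure lasted 72 h before the ATP readout; 100% = median luminescence of untreated cell-only wells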
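Test system: LL 47 human lung fibroblasts; Quantity: 1,150 cells/well; Buffer or medium: IMEM plus 15% FBS; Dosing: tenfold compound dosing solution, DMSO at 0.1%; Timing: overnight cell rest, 72 h compound treatment at 37 °C; Detection: ATP-based CellTiter-Glo luminescent readout; Read-out basis: viability percentage against median untreated-cell control; Controls: cell-only wells, no compound.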
H69AR inhibit – blocks growth of human H69AR lung tumor cells; H69AR lung tumor viability, ATP luminescence, 72 h; active compounds read low; viability, % at 10 µM; hit rate 6% among 85,000; AID 598;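 active = viability at or below 40%; inactive = viability above 40%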;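 note: multidrug resistant small cell line overexpressing MRP-1 efflux transporter; 100% = mean luminescence of untreated control wells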
An asterisk follows results filed as active; . = no result given.

SMILES	Ecoli tolC	HUVEC prolif 384	E coli WT exp	Jurkat viability	Fibroblast inh	H69AR inhibit
O=C(NCc1ccco1)/C(=C/c1cccnc1)NC(=O)c1ccco1	.	.	-3	.	.	.
Cc1ccnc(N2CCC(C(=O)Nc3cccc(C(F)(F)F)c3)CC2)n1	65*	99	0	7	106	90
Cc1cccc(C)c1N1CCN(c2ccc3nnc(C(F)(F)F)n3n2)CC1	.	13*	9	.	90	25*
Nc1cc(-c2ccc(Cl)cc2)nn1S(=O)(=O)c1ccc(Cl)cc1	.	64	-1	.	88	43
CC(C)CCC1CC(CSC(=N)N)OC1=O (stereo not drawn)	.	80	10	.	104	86
CCOC(=O)c1ccccc1NC(=O)c1c(O)c2ccccc2n(CC)c1=O	-8	111	-19	-5	102	40*
CCc1ccc(S(=O)(=O)NCCc2csc(-c3ccccc3)n2)s1	93*	80	-16	6	92	89
Cc1cc(Cl)c(S(=O)(=O)N2CCN(c3cccc(C)c3C)CC2)cc1OCC(N)=O	.	88	-1	.	90	38*
COc1ccc(NC(=O)CN(C)S(=O)(=O)c2ccc3c(c2)CCC(=O)N3)c(OC)c1	.	98	-10	.	95	97
CCn1c(Cc2ccccc2)nnc1SCC(=O)Nc1ccc2c(c1)OCCO2	.	94	1	-6	96	93
CC(C)C(=O)Nc1cccc(C(=O)Nc2nccs2)c1	2	100	15	2	94	106
CCCCn1c(CN2CCN(c3ccccc3)CC2)nc2c1c(=O)n(C)c(=O)n2C	5	84	-3	38*	99	72
O=c1ccc(Cc2ccccn2)n[nH]1	.	93	-3	.	95	90
Cc1cc(NC(=O)CSc2nc(C(C)C)nc3ccccc23)no1	.	73	2	.	75	14*
CCOC(=O)C1CCCN(c2ncnc3c2cnn3-c2cccc(C)c2)C1 (stereo not drawn)	47	96	0	.	102	.
CCOC(=O)Cc1csc(SCC(=O)Nc2cc(Cl)ccc2Oc2ccccc2)n1	.	102	-7	.	97	59
Cc1cccc(C)c1NC(=O)C(c1cccs1)N(Cc1ccco1)C(=O)Cn1nnc2ccccc21 (stereo not drawn)	64*	101	-12	5	96	71
N#CCC(=N)N1CCN(c2ccccc2Cl)CC1	.	.	2	.	.	.
Cc1oc(-c2ccccc2F)nc1CN1CCC(C(=O)NCc2ccco2)CC1	0	101	1	8	101	38*
CCOc1ccccc1NC(=O)c1cc(CC(C)C)oc1C	75*	109	6	3	99	73
c1ccc(-c2oc3ncnc(NCCCN4CCOCC4)c3c2-c2ccccc2)cc1	29	37	11	8	75	3.1*
Cc1ccc(NC(=O)c2ccc(NS(=O)(=O)c3c(C)noc3C)cc2)cc1C	76*	73	7	-2	93	98
CC(C)N1CCC2(CC1)N=C(c1ccc3c(c1)OCO3)CC(c1cc(Cl)ccc1O)N2 (stereo not drawn)	100*	30*	29	25	5.9*	1.5*
CC(C)(C)NS(=O)(=O)c1ccc(NC(=O)C(Sc2ccccc2)c2ccccc2)cc1 (stereo not drawn)	.	.	-11	.	.	.
COc1ccc(C(=O)NC(=O)Nc2cc(C)ccn2)cc1	-8	65	-3	1	86	40*
SMILES	Ecoli tolC	HUVEC prolif 384	E coli WT exp	Jurkat viability	Fibroblast inh	H69AR inhibit
C/C=C/c1c(F)c(F)c(Oc2ccc(C(=O)O)cc2)c(F)c1F	.	104	-4	.	109	95
CC(=O)OC1COC(n2ccc3cc([N+](=O)[O-])ccc32)C(OC(C)=O)C1OC(C)=O (stereo not drawn)	.	101	.	.	92	90
CC1=CC(C)(C)N2C(=O)C3(C(C#N)=C(N)Oc4cc(C)oc(=O)c43)c3cc(C)cc1c32 (stereo not drawn)	.	90	.	.	84	64
CCC(=O)N1CCN(c2ccccc2NC(=O)COc2cc(C)ccc2C(C)C)CC1	25	53	-19	3	90	36*
Cc1cccc(NC(=O)c2ccccc2O)c1C	53	99	20	.	90	53
COc1cc(S(=O)(=O)N(Cc2ccco2)C2CCCC2)ccc1-n1cnnn1	33	.	-28	0	.	.
CC(C)Cn1c(SCc2nc3ccccc3c(=O)[nH]2)nc2ccccc2c1=O	.	.	-13	.	.	.
CCOc1ccc(-c2ncncc2-c2ccc(OC)cc2)c(O)c1	-5	94	6	9	99	88
Cc1ccc(NC2=C(Cl)C(=O)OC2OC(=O)c2ccco2)cc1 (stereo not drawn)	.	65	4	.	92	33*
Nc1nnc(-c2cccnc2)s1	-9	95	6	0	105	72
C[C@]12CC[C@@H]3c4ccc(OC(=O)c5ccccc5)cc4CC[C@H]3[C@@H]1CC[C@@H]2O	3	55	.	.	93	26*
CN1C(=O)C(O)(CC(=O)c2ccccn2)c2cc(Br)ccc21 (stereo not drawn)	-2	59	14	8	85	29*
CCOc1ccc(CCn2c(-c3ccco3)nc3ccccc3c2=O)cc1OCC	.	57	-9	.	78	32*
CCOC(=O)NC1(Nc2ccc(Cl)cn2)Oc2ccccc2O1	-4	79	8	33*	96	28*
CCN(CCNC(=O)C1CCN(Cc2nc(-c3cccc(Cl)c3)oc2C)CC1)c1ccccc1	65*	5.4*	9	7	43*	3.0*
Cc1ccnn1CCSCC(=O)O	.	104	-10	.	99	89
Cc1cccc(NC(c2ccc(O)cc2)c2ccc3ccc(C)nc3c2O)n1 (stereo not drawn)	.	77	13	.	87	67
O=S(=O)(Nc1ccc(S(=O)(=O)N2CCCCCC2)cc1)c1cccs1	.	93	-3	.	101	75
Cc1ccc(OCC(=O)Nc2ccc(O)c(-c3nc4ccccc4o3)c2)cc1	-12	3.0*	1	-10	54	13*
CCOc1ccc(CN(C(=O)c2oc3cc(C)ccc3c2C)C2CCS(=O)(=O)C2)cc1 (stereo not drawn)	.	50	-6	.	86	11*
Cc1ccnc2nc(C(=O)NCCc3ccc(F)cc3)nn12	.	100	-3	.	104	101
CCCn1c(C)cc(=O)c2cc(NC(=O)c3cnccn3)ccc21	-13	96	-6	0	98	7.2*
COCC(C)n1c(C)cc(C(=O)CN2C(=O)NC(Cc3c[nH]c4ccccc34)C2=O)c1C (stereo not drawn)	.	88	-3	.	97	94
Cc1cc(Cl)ccc1OCCCC(=O)NC1CCN(C)CC1	-7	107	10	-5	102	91

Screening data (PubChem BioAssay)
